Compound activity deposited in PubChem BioAssay by several laboratories.
Rows were chosen to be rich in hits. Some 4% of all compounds tested hit in one or more screens of this group.
KCNQ1 pot: potentiators or activators of human KCNQ1 potassium channel; P51787; CHO-K1 KCNQ1, thallium flux FluxOR fluorescence; hits give high values; B-score at 10 µM; 310,000 compounds, 0.35% hits;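 active = fluorescence ratio B-score, a plate-corrected score, at least three library SD, with initial intensity B-score within 5 SD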
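assay system = CHO-K1 cells stably expressing KCNQ1 | medium = assay buffer, equal DMSO in all wells | timing = 37 °C overnight plating, 90-min dark dye load, 20-min compound pretreatment | measured by = kinetic FluxOR thallium fluorescence, 10-s 1-Hz baseline, 110-s post-stimulus read | measure = fluorescence change relative to baseline, converted to B score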
PHOSPHO1 block: inhibitors of human PHOSPHO1 phosphatase; AID 1565; 290,000 compounds, 1.1% hits; Q8TCT1; inhibition, % at 13.3 µM; recombinant PHOSPHO1, absorbance phosphatase assay; in the data active = inhibition above about 60%
KCNK3 inh: human KCNK3 channel inhibition, primary screen. O14649. CHO-KCNK3 thallium flux, FluxOR fluorescence; hits give low values. 340,000 compounds, 0.84% hits. B-score at 10 µM;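 active = B-score under library mean minus 4 SD, starting fluorescence ratio at most library mean plus 5 SD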;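 note: more negative B-score means stronger inhibition of thallium flux through KCNK3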
KCNQ1 block: human KCNQ1 channel inhibition | P51787 | CHO-K1 KCNQ1, FluxOR thallium flux fluorescence; hits give high values | B-score at 10 µM | 310,000 compounds, 1.3% hits;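 active = compounds whose thallium flux B-score, printed positive for inhibition, exceeds three library SD while starting fluorescence stays within three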;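 note: channel opened by potassium depolarization with thallium stimulus after 20 min compound exposure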
hERG rescue: compounds protecting human hERG from proarrhythmic drug block; Q12809; CHO-hERG, FluxOR thallium flux, dofetilide IC70 present; activation (rescue from dofetilide block), less the hit threshold, % at 10 µM; 310,000 compounds, 0.51% hits; AID 1511;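 active = activation above the mean of controls blocked by dofetilide plus 5 SD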;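 note: thallium influx through hERG after potassium depolarization seen as dye fluorescence rise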
Target sequence (Q12809 whole entry, looked up): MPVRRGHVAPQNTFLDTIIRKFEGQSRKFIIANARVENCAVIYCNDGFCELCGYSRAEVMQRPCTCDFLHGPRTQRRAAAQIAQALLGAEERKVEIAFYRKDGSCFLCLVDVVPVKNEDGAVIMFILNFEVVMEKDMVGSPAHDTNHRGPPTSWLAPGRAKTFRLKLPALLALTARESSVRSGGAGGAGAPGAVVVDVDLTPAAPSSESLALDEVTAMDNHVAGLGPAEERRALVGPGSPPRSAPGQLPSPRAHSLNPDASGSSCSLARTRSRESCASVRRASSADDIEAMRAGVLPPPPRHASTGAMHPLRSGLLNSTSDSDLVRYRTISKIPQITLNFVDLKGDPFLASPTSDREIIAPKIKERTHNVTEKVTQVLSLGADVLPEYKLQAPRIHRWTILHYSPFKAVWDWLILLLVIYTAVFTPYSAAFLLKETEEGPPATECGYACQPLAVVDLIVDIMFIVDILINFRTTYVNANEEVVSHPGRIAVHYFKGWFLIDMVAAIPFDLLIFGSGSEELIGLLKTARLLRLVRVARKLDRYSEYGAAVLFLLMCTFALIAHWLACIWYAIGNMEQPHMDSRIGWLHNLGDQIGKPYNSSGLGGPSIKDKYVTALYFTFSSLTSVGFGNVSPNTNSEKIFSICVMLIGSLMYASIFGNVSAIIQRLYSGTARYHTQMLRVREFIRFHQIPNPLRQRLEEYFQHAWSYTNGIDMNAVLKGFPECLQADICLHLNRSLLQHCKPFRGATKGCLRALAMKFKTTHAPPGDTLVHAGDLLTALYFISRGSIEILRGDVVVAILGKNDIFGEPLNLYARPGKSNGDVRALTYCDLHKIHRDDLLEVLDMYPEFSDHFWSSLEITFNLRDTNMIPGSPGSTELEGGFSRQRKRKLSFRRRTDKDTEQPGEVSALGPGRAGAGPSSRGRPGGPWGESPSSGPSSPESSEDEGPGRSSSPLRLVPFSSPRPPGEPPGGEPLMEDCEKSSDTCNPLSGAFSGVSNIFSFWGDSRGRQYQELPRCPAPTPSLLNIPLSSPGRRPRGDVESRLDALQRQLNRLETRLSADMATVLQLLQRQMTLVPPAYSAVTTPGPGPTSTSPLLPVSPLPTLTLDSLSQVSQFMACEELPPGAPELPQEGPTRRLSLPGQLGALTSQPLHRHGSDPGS
KCNK9 block: inhibitors of human KCNK9 two-pore domain potassium channel. B-score at 10 µM. 310,000 compounds, 1.2% hits. HEK293 KCNK9, FluxOR thallium flux fluorescence; hits give low values. AID 488922. Q9NPC2;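 active = ratio B-score over 3 SD below the library mean, with starting fluorescence within 5 SD of its mean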;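 note: negative B-score means less thallium flux so channel inhibition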
KCNK9 block conf: confirmation of human KCNK9 potassium channel inhibitors; HEK293 KCNK9 cells, FluxOR thallium flux fluorescence; 4,900 compounds, 43% hits; inhibition, % at 10 µM; shares compounds with KCNK9 block; AID 492992;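 active = thallium signal inhibited by more than 5 SD of the compound-free buffer control wells, on both duplicate plates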
Kir2-1 spec: mouse Kir2.1 off-target activity of KCNK9 modulators; AID 492993; shares compounds with KCNK9 block; inhibition, % at 10 µM; Kir2.1 cells, FluxOR thallium flux fluorescence; 4,900 compounds, 4% hits;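 active = thallium signal drop more than 5 SD beyond the mean of the no-compound control wells, seen in both duplicate plates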;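 note: signal is fluorescence rise after thallium addition divided by baseline fluorescence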
HEK293 Tl ctr: non-induced cell nonspecific activity of KCNK9 modulators. inhibition, % at 10 µM. shares compounds with KCNK9 block. 4,900 compounds, 40% hits. non-induced KCNK9-HEK293, FluxOR thallium flux. AID 492997;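 active = thallium signal drop beyond 5 SD of the untreated control mean, on both duplicate plates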
A number is an active result; – = inactive; · = not tested or not shown; ! = a repeat was not active.

SMILES | KCNQ1 pot | PHOSPHO1 block | KCNK3 inh | KCNQ1 block | hERG rescue | KCNK9 block | KCNK9 block conf | Kir2-1 spec | HEK293 Tl ctr
COc1cccc(CNC(=O)CSCc2cnn(-c3ccccc3)c2-n2cccc2)c1OC | – | – | – | – | – | – | – | 31.0% | –
CC1CCCCN1C(=O)CSc1nc2cc3c(cc2c(=O)n1Cc1ccc2c(c1)OCO2)OCO3 (configuration not stated) | – | – | – | – | – | – | – | – | 23.5%
CCCCCC(=O)N1CCCC(c2nc(-c3ccc(OC)cc3)no2)C1 (configuration not stated) | – | – | – | – | – | – | – | – | –
O=C(Cc1nc2ccccc2[nH]1)c1ccc(Cl)cc1 | – | – | – | – | – | – | · | · | ·
O=C(NCCCn1ccnc1)c1ccc(Br)c(S(=O)(=O)N2CCOCC2)c1 | – | – | – | – | – | – | · | · | ·
CCOC(=O)N1CCC(n2c(SCC(=O)NCCC3=CCCCC3)nc3ccccc3c2=O)CC1 | – | – | – | – | – | – | – | – | –
CCOc1ccc2nc(N3C(=O)/C(=C/c4ccccc4)NC3=S)sc2c1 | 134 | – | – | – | 45 | – | – | – | –
Cc1cccc(OCC(=O)Nc2nnc(-c3ccco3)s2)c1 | – | – | – | – | – | – | · | · | ·
CCCCOC(=O)CSC(=S)N(C)Cc1cccs1 | – | – | – | – | – | – | – | – | –
CCN(CC)C(=O)c1ccc(COc2ccccc2Cl)cc1 | – | – | – | – | – | -8.7 | 36% | – | 24%
CC(C)(C)n1nnnc1C(c1cccs1)N(Cc1ccc(Cl)cc1)CC1CCCO1 (configuration not stated) | – | – | – | – | – | -16.5 | 62.5% | – | 42.5%
CCC(=O)N1CCN(c2ccccc2NC(=O)COc2cc(C)ccc2C(C)C)CC1 | – | – | – | – | – | -8.2 | 46% | – | 28%
CCCCCCCCCCOC(=O)Cn1c(COc2ccc(OC)cc2)[n+](C)c2ccccc21 | – | – | – | 10 | – | -17 | 70% | 75% | 33%!
FC(F)(F)c1ccccc1-n1ccnc1 | · | · | – | · | · | · | · | · | ·
Cc1ccnc(NC(=O)c2ccc3c(c2)OCO3)c1 | – | – | – | – | – | – | · | · | ·
Clc1ccc(-c2nnc3sc(-c4ccc(Br)o4)nn23)c(Cl)c1 | – | – | – | – | – | – | · | · | ·
Cc1csc(SCC(=O)Nc2cc(S(=O)(=O)N3CCOCC3)ccc2N2CCOCC2)n1 | – | – | – | – | – | – | · | · | ·
COc1ccc2c(c1)CCc1sc(NC(=O)c3ccco3)nc1-2 | – | – | – | – | – | -8.4 | 26% | – | –
CCOc1ccc2nc(SCC(=O)NC(=O)NCc3ccco3)[nH]c2c1 | – | – | – | – | – | – | – | – | –
CCC(C)(C)n1nnnc1C(c1cccs1)N1CCc2ccccc21 (configuration not stated) | – | – | – | – | – | -9.2 | 51% | – | 36%
Cc1ccccc1C(=O)NC1CC2CCCC(C1)N2Cc1ccccc1 (configuration not stated) | – | · | – | – | – | – | – | – | –
COc1ccccc1C/C(N)=N/OC(=O)COc1cccc(C)c1C | – | – | – | – | – | – | – | – | –
COc1cc(OC)nc(Oc2cccc(C(F)(F)F)c2)n1 | – | – | – | – | – | -10 | 48% | – | 38%
Cc1ccccc1CN1CCN(S(=O)(=O)c2cccc3nsnc23)CC1 | – | – | – | – | – | – | – | – | –
Cc1cccc(OCCCC(=O)N2CCCc3ccccc32)c1C | – | – | – | – | – | – | – | – | –
SMILES | KCNQ1 pot | PHOSPHO1 block | KCNK3 inh | KCNQ1 block | hERG rescue | KCNK9 block | KCNK9 block conf | Kir2-1 spec | HEK293 Tl ctr
CC(NC(=O)/C(C#N)=C/c1ccc(C(=O)O)cc1)c1ccccc1 (configuration not stated) | – | · | – | – | – | – | – | – | –
Cc1oc(CC(C)C)cc1C(=O)Nc1cccc2ccccc12 | – | – | – | – | – | -9.53 | – | – | 39.5%
COc1ccc2c(c1)c(CC(=O)OC(C)C(=O)N(C)C)c(C)n2C(=O)c1ccc(Cl)cc1 (configuration not stated) | – | – | – | – | – | – | – | – | –
c1ccc(-c2nc(NCc3cccnc3)c3oc4ccccc4c3n2)cc1 | – | – | – | – | 7.9 | -10 | 38% | – | 32%
CC(C)c1ccc(OCC(=O)N2CCc3ccccc3C2)cc1 | – | – | – | – | – | – | – | – | –
CCOc1cc(/C=N/N=C2/NC(=O)C(CC(=O)O)S2)ccc1OCc1ccc(Cl)cc1Cl (configuration not stated) | – | – | – | – | – | – | – | – | –
CCCCCCCCCCOC(=O)Cn1c(COc2ccc(Cl)cc2)[n+](C)c2ccccc21 | – | – | – | – | – | -10 | 72% | 50% | –
COC(=O)CC1(C(=O)OC)Oc2ccc(Br)cc2C(=O)N1c1ccc(Br)cc1Cl (configuration not stated) | – | – | – | – | – | – | · | · | ·
CC(=O)c1cc2c(cc1NC(=O)CN1CCC(Cc3ccccc3)CC1)OCO2 | – | – | – | – | – | – | – | – | –
Oc1[nH]c2ccccc2c1N=NC(=S)N1CCOCC1 | – | – | – | – | – | -13 | 54% | – | 45%
CCOC(=O)C[C@H]1c2cc(F)ccc2S(=O)(=O)N1C1CCCCC1 | – | · | – | – | – | – | · | · | ·
O=C(NCC(c1ccco1)N1CCN(c2ccc(F)cc2)CC1)C1CCCCC1 (configuration not stated) | – | · | – | – | – | -14 | 44% | – | 38%
C=CCn1c(=O)/c(=C\c2ccccn2)s/c1=C(/C#N)C(=O)NCC1CCCO1 (configuration not stated) | – | – | – | – | – | – | · | · | ·
CC(NC(=O)/C(C#N)=C/c1cn(-c2ccccc2)nc1-c1ccc(F)cc1)c1ccccc1 (configuration not stated) | – | – | – | – | – | – | – | – | –
C=CCn1c(SCc2nc3ccccc3c(=O)[nH]2)nc2sc3c(c2c1=O)CCCC3 | – | – | · | – | – | – | · | · | ·
O=C(c1cnn2c(C(F)F)cc(-c3ccccc3)nc12)N1CCCc2ccccc21 | – | – | – | – | – | – | · | · | ·
